Results published in the RNAGym collection of RNA variant scans (doi:10.1126/science.aae0568).
Variants at the floor of the assay were thinned out.

B1: tRNA (parent)
chain: GUUCCGUUGGCGUAAUGGUAACGCGUCUCCCUCCUAAGGAGAAGACUGCGGGUUCGAGUCCCGUACGGAACG

Variants of: B1
Assay: yeast fitness relative to wild type (ratio to wild type); higher = fitter; tRNA-Arg(CCU), competitive growth, 37 C, YPD
In short: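 Changes in genotype frequencies gave Darwinian fitness relative to wild type. Frequencies were read by 100-nucleotide paired-end sequencing of gene amplicons before and after pooled Saccharomyces cerevisiae strains, carrying tRNA-Arg(CCU) gene variants at the native locus, were competed in YPD at 37°C for 24 hours in six replicates. A genotype was kept only with ≥ 100 starting reads, and estimates < 0.5 were set to 0.5.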

Row | Variant | yeast fitness
1 | A20G G39C | 0.829
2 | A20G G39A | 0.955
3 | A20U C29G C33U A65C C66U | ≤ 0.5
4 | A20G C29A G68A | 0.613
5 | A20U C22U C34A U64C | ≤ 0.5
6 | A20U C29G C49G U54C G63C | 0.535
7 | A20G U35G | 0.708
8 | A20G U35C | 0.836
9 | A20U C29U C49G C55A | 0.522
10 | A20U C29U C62A | 0.543
11 | A20G C60U C66U | ≤ 0.5
12 | A20G C29U G38A G48C C62G | ≤ 0.5
13 | A20G C31G C55G A70G | ≤ 0.5
14 | A20G C62G | 0.804
15 | A20G C62A | 0.715
16 | A20G C30A G48A U53G | 0.505
17 | A20G C33A A36C U47A C66A | ≤ 0.5
18 | A20G U26C A37C G68A | ≤ 0.5
19 | A20G G50A A57U | 0.542
20 | A20G C27G G52A | 0.551
21 | A20G C46U A57C | 0.514
22 | A20U A45C A65G | 0.576
23 | A20G U35A A40C G52A C60A C61G | 0.6
24 | A20U C29U C30U U59A G67A | ≤ 0.5

Row | Variant | yeast fitness
25 | A20G C30U C55U | ≤ 0.5
26 | A20G C55A | 0.585
27 | A20G C55G | 0.586
28 | A20G U26A A45C | 0.519
29 | A20G C66G | 0.809
30 | A20G C66U | 0.857
31 | A20U C29U C30U U59A | 0.636
32 | A20G G25A C66U | 0.682
33 | A20U C24U A42U C46A C55U C61G A69C | 0.59
34 | A20G C31G C46G G50A | ≤ 0.5
35 | A20U A45C G51U A65G | ≤ 0.5
36 | A20G G25A C33U G39A A57G U59C | ≤ 0.5
37 | A20U A45G C46U C66U A69U | ≤ 0.5
38 | A20G C27G G48A | ≤ 0.5
39 | A20G G48A A70G | 0.803
40 | A20U C27U C30A C33G A42G G51C | 0.583
41 | A20G C33G C49A U54G A65G | ≤ 0.5
42 | A20U A21U A65U G67A | ≤ 0.5
43 | A20G C34G C62U | ≤ 0.5
44 | A20U C29G C49G U53A | ≤ 0.5
45 | A20U A43G A57C U59A A65C | ≤ 0.5
46 | A20G C34U A40U A42U U64A | ≤ 0.5
47 | A20G U64G A70C | 0.619
48 | A20G C31U | 0.995

Row | Variant | yeast fitness
49 | A20G C31G | 0.966
50 | A20G C31A | 0.8
51 | A20U A45G C46U | 0.836
52 | A20G C34A A36G C66U | ≤ 0.5
53 | A20G C29U | 0.88
54 | A20G C29A | 0.705
55 | A20G C31G U64C | 0.694
56 | A20U A42C C60A | ≤ 0.5
57 | A20U A36G C49U A70U | ≤ 0.5
58 | A20U C29G | 0.721
59 | A20U C29U | 0.714
60 | A20G U32A | 0.719
61 | A20U C30G C33U C55A | ≤ 0.5
62 | A20G C29A A70U | 0.557
63 | A20G C33G U53A | ≤ 0.5
64 | A20G C24U U26A C61G A65C | 0.567
65 | A20G C27U A57C | ≤ 0.5
66 | A20U A21C C27A G68A | ≤ 0.5
67 | A20G G23A U26G | ≤ 0.5
68 | A20U C29G C61U | ≤ 0.5
69 | A20U A70U | 0.988
70 | A20G U28G A57U A70U | ≤ 0.5
71 | A20G U54A | 0.681
72 | A20G U54G | 0.524

Row | Variant | yeast fitness
73 | A20G G44C | 0.929
74 | A20G C46U A70G | 0.794
75 | A20U C22A C61A C62G | ≤ 0.5
76 | A20U C29G A45G A69U | 0.525
77 | A20G C33U A40G C62G A70U | ≤ 0.5
78 | A20U C27G | 0.642
79 | A20U C24U G48A C55U C60G | ≤ 0.5
80 | A20U C29U G41C G44A A57U | 0.805
81 | A20U C24U C30A C46G G48A | ≤ 0.5
82 | A20U A45C | 0.621
83 | A20U A45G | 0.843
84 | A20G C33A A57G | 0.52
85 | A20G G50C | 0.636
86 | A20G G50U | 0.831
87 | A20G G38C | 0.789
88 | A20U C24A A40C G50C C66U | ≤ 0.5
89 | A20U C24G A45G U53A | ≤ 0.5
90 | A20U C29G C33U | 0.609
91 | A20G G50C C61A A69G | ≤ 0.5
92 | A20U A65U A70C | 0.568
93 | A20G G58A | 0.97
94 | A20G G58U | 0.781
95 | A20U C22G | 0.633
96 | A20G C27G A40U | ≤ 0.5

Row | Variant | yeast fitness
97 | A20U A57G | 0.752
98 | A20U A57C | 0.644
99 | A20G C60G A69C | ≤ 0.5
100 | A20U A43U G48C C60G | ≤ 0.5
101 | A20U A36C C49A C66G | ≤ 0.5
102 | A20G C27U A45C A57C | ≤ 0.5
103 | A20U C27A A40G A69U | ≤ 0.5
104 | A20U A43C G48A C62U | 0.787
105 | A20U C24U A42U C46A G56A G67A | ≤ 0.5
106 | A20U C29A C30A U53G C62A | 0.545
107 | A20U C29G A65U | ≤ 0.5
108 | A20G C33A A43U G44A A69C | ≤ 0.5
109 | A20U C29A C30U A36U | ≤ 0.5
110 | A20U A36C A43U | 0.641
111 | A20G G23A G38C | 0.656
112 | A20G U35C G56C G68C | ≤ 0.5
113 | A20U C29G A43U C66U | ≤ 0.5
114 | A20U A21G C22A G48A C49G | ≤ 0.5
115 | A20U A36G C49U C55G | 0.501
116 | A20U A36G U54C C55G | ≤ 0.5
117 | A20G C30A C55A G68A | ≤ 0.5
118 | A20G G23C G63C | 0.613
119 | A20G U26A U35A A37U | 0.55
120 | A20U C30A G67U | 0.527

Row | Variant | yeast fitness
121 | A20U A36U G44A G51C G52A | ≤ 0.5
122 | A20G G25A C34A G50C | 0.578
123 | A20G G25C C34U G41A C49G | ≤ 0.5
124 | A20U A42C A57C | ≤ 0.5
125 | A20G G50C U54G | ≤ 0.5
126 | A20U A45U C62A A70C | 0.505
127 | A20U A43G A65C | ≤ 0.5
128 | A20G C31U A65U | 0.695
129 | A20U C30G A69C | 0.597
130 | A20G U26C A42U | 0.715
131 | A20G G23A C24G | ≤ 0.5
132 | A20U C24U C29G C49G G63C | ≤ 0.5
133 | A20G G56A | 1.01
134 | A20G G56U | 0.804
135 | A20G G23C C31U C46G A70U | 0.57
136 | A20G C61U | 0.964
137 | A20G C61G | 0.617
138 | A20U C30U G39C A45G G68A A69C | ≤ 0.5
139 | A20U C31G C55G C60G C66U | ≤ 0.5
140 | A20G U28A A69C | ≤ 0.5
141 | A20U A40G G50A | ≤ 0.5
142 | A20G U28A A40G | ≤ 0.5
143 | A20G C34U G38A A43G | ≤ 0.5
144 | A20G C46G | 0.942

Row | Variant | yeast fitness
145 | A20G C46A | 0.925
146 | A20U C27G C34U U35C A36C | 0.921
147 | A20G U28A A42G C55A C66A | ≤ 0.5
148 | A20G U26A C66A | ≤ 0.5
149 | A20G U28C G68C | 0.664
150 | A20G G41A C61U | 0.644
151 | A20G U64C C66G | ≤ 0.5
152 | A20U A36G A37G C55G | 0.546
153 | A20U C31U G38A A69C | ≤ 0.5
154 | A20U A42U | 0.742
155 | A20U A42G | 0.797
156 | A20G C30G | 0.593
157 | A20G C30U | 0.871
158 | A20G C30A | 1
159 | A20G U32C G67C | 0.735
160 | A20U A21C C29U A57C | ≤ 0.5
161 | A20G G39U A40C | ≤ 0.5
162 | A20U C29U C30G C34A U35A C66A | ≤ 0.5
163 | A20G C46A C61G | ≤ 0.5
164 | A20G C27A | 0.933
165 | A20G C27U | 1.1
166 | A20G C27G | 0.608
167 | A20U C22U A42G | ≤ 0.5
